High-throughput results deposited in PubChem BioAssay by Johns Hopkins Ion Channel Center.
Shown are actives, neighbours in structure and some others; about 3.8% of the full set was active somewhere.
KCNK3 inh = human KCNK3 channel inhibition, primary screen; CHO-KCNK3 thallium flux, FluxOR fluorescence; hits give low values; O14649; AID 602410; B-score at 10 µM; 340,000 tested, 0.84% active;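 active = B-score under library mean minus 4 SD, starting fluorescence ratio at most library mean plus 5 SD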;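 also: more negative B-score means stronger inhibition of thallium flux through KCNK3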
KCNQ1 inh = inhibitors of human KCNQ1 potassium channel; P51787; CHO-K1 KCNQ1, FluxOR thallium flux fluorescence; hits give high values; B-score at 10 µM; 310,000 tested, 1.3% active; AID 2642;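 active = compounds whose thallium flux B-score, printed positive for inhibition, exceeds three library SD while starting fluorescence stays within three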;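 also: channel opened by potassium depolarization with thallium stimulus after 20 min compound exposure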
KCNK9 inh = inhibitors of human KCNK9 two-pore domain potassium channel; B-score at 10 µM; 310,000 tested, 1.2% active; HEK293 KCNK9, FluxOR thallium flux fluorescence; hits give low values;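 active = ratio B-score over 3 SD below the library mean, with starting fluorescence within 5 SD of its mean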;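 also: negative B-score means less thallium flux so channel inhibition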
KCNQ1 act = human KCNQ1 channel potentiation or activation; B-score at 10 µM; AID 2648; P51787; CHO-K1 KCNQ1, thallium flux FluxOR fluorescence; hits give high values; 310,000 tested, 0.35% active;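 active = fluorescence ratio B-score, a plate-corrected score, at least three library SD, with initial intensity B-score within 5 SD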
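System: Stable KCNQ1 CHO-K1 line | Incubation: 90 min dye loading and 20 min compound exposure, both at room temperature | Measure: Ratio B score | Medium: Assay buffer for compound exposure, DMSO matched across wells | Compound dosing: Single-concentration screen | Probe or stimulus: K+/Tl+ depolarizing stimulus | Measured by: Kinetic FluxOR fluorescence, 10 s baseline plus 110 s post-stimulus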
Kir21 inh = Kir2.1 (mouse) channel inhibition. B-score at 10 µM. 310,000 tested, 0.85% active. P35561. HEK293-Kir2.1, FluxOR thallium flux fluorescence; hits give low values;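 active = fluorescence ratio B-score at or below minus 3 SD of library scores, with starting-brightness B-score within 2 SD, cut at about -4.2 in these data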;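 also: channel flux triggered by added potassium and thallium sulfate stimulus; B-score of peak minus minimum fluorescence over baseline after thallium stimulus; more negative B-score means stronger Kir2.1 block with less thallium influx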
Target sequence (P35561 whole entry, looked up): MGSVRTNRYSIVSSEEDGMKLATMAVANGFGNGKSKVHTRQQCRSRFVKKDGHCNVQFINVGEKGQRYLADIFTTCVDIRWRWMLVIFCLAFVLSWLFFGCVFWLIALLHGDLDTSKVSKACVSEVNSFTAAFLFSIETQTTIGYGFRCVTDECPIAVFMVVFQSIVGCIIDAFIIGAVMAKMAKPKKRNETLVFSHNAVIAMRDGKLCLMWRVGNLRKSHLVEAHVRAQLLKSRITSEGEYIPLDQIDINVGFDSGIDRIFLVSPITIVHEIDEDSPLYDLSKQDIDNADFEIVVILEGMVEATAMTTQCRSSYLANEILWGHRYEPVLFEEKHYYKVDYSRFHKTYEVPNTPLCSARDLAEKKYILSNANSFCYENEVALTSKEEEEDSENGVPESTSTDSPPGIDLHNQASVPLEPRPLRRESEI
hERG rescue = hERG (human) protection from proarrhythmic block; AID 1511; CHO-hERG, FluxOR thallium flux, dofetilide IC70 present; activation (rescue from dofetilide block), less the hit threshold, % at 10 µM; 310,000 tested, 0.51% active; Q12809;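 active = activation above the mean of controls blocked by dofetilide plus 5 SD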;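 also: thallium influx through hERG after potassium depolarization seen as dye fluorescence rise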
KCNQ1 block val = confirmation of human KCNQ1 potassium channel inhibitors; AID 588353; shares compounds with KCNQ1 inh; inhibition, % at 10 µM; 1,600 tested, 93% active; KCNQ1 cell line, FluxOR thallium flux fluorescence;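 active = primary screen active, with duplicate mean exceeding buffer control mean plus 3 SD of buffer wells, cut at about 28% in these data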;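 also: 0% = buffer control ratio and 100% = XE991 inhibitor control ratio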
CHO Tl flux = activity in parental CHO cells lacking KCNQ1; shares compounds with KCNQ1 inh; parental CHO-K1, FluxOR thallium flux fluorescence ratio; hits give low values; zero means no signal rise above baseline; fluorescence ratio (Tl flux) at 10 µM; 1,600 tested, 21% active; AID 588366;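 active = mean of duplicate thallium-flux fluorescence ratios in parental host cells more than 5 SD below the buffer control mean, cut at about 0.38 in these data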;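 also: ratio is peak minus minimum fluorescence divided by baseline fluorescence; actives read low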
KCNQ1 APC inh = human KCNQ1 inhibition validated by electrophysiology; shares compounds with KCNQ1 inh; KCNQ1-CHO cells, automated patch clamp current; calls only at 10 µM; 490 tested, 20% active;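 active = KCNQ1 current drop exceeding 3 SD of negative control wells, seen in both duplicate runs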;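 also: steady state current during a 2 s step from -80 to +40 mV; negative values mean current inhibition and positive values mean potentiation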
KCNQ2 spec = selectivity of KCNQ1 inhibitors: inhibition of rat KCNQ2 channel | shares compounds with KCNQ1 inh | KCNQ2 cells, FluxOR thallium flux fluorescence | inhibition, % at 10 µM | 1,600 tested, 71% active | AID 651746;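 active = mean percent inhibition of the KCNQ2 thallium signal more than 5 SD above the buffer-only control wells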;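 also: KCNQ2 expressed in CHO cells; 0% = buffer control wells and 100% = XE-991 inhibitor control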
KCNQ1-KCNE1 inh = KCNQ1 inhibitor that also blocks human KCNQ1/KCNE1 channel | KCNQ1/KCNE1 cells, FluxOR thallium flux fluorescence | 1,600 tested, 77% active | shares compounds with KCNQ1 inh | inhibition, % at 10 µM;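 active = mean percent inhibition of duplicate wells above the buffer-only control mean plus 3 SD of those controls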;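 also: 0% = buffer only wells and 100% = XE-991 inhibitor control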
* = called active by the depositor; i = inactive; · = not tested or not shown; + = active, no number.

SMILES	KCNK3 inh	KCNQ1 inh	KCNK9 inh	KCNQ1 act	Kir21 inh	hERG rescue	KCNQ1 block val	CHO Tl flux	KCNQ2 spec	KCNQ1-KCNE1 inh	others
CSc1nsc(/C=C/Nc2ccc(C)cc2)c1C#N	i	7*	i	i	-0.31	-10	0	0.51	i	57%*
Cc1cccc(Nc2nnc(SCC(O)=C(C#N)c3nc4ccccc4[nH]3)s2)c1	i	·	·	·	·	·	·	·	·	·
COc1cc(CNCc2cccs2)ccc1OCc1ccccc1	i	i	i	i	-3	-10	·	·	·	·
COCc1c(C(=O)Nc2ccc3nc(N4CCOCC4)sc3c2)oc2ccccc12	i	·	·	·	·	·	·	·	·	·
Cc1ccc2nc(-c3ccccc3)nn2c1	i	·	·	·	·	·	·	·	·	·
CC(=O)C[C@H]1c2cc(F)ccc2S(=O)(=O)N1c1ccc(N(C)C)cc1	i	i	i	i	-1.2	-1	·	·	·	·
Cc1cc(C)cc(NC(=O)Cn2c(=O)oc3cc(S(=O)(=O)N4CC(C)CC(C)C4)ccc32)c1 (stereo not given)	i	7*	i	i	0.77	-11	37*	0.47	67%*	i
O=[N+]([O-])c1cccc(NC(=S)Nc2nc(-c3ccc(Cl)cc3Cl)cs2)c1	·	i	i	i	-1	-14	·	·	·	·
CCOC(=O)c1cc(-c2ccccc2)sc1NC(=O)CC(C)C	i	6*	i	i	-0.52	-8	100*	0.35*	127%*	116%*
CN(Cc1ccc(Cl)cc1Cl)C(=O)c1cccc(S(=O)(=O)N2CCN(c3ccccc3)CC2)c1	i	6*	i	i	-0.67	-11	92*	0.43	90%*	68%*	KCNQ1 APC inh=i
Cc1ccc(S(=O)(=O)N(CC(=O)N=Nc2c(O)[nH]c3ccccc23)c2cccc(C)c2)cc1	i	7*	i	i	0.63	-3	76*	0.43	80%*	130%*
CCOc1ccc(-c2cc(C(=O)NCCCn3ccnc3)c3ccccc3n2)cc1	i	6*	i	i	-3.1	-10	26*	0.43	86%*	43%*
CC(C)(C)NC(=O)COC(=O)c1ccccc1Nc1ccc(SC(F)F)cc1	i	6*	i	i	-1.8	-9	119*	0.37*	109%*	158%*
Cc1ccc(-c2cc3ccccc3nc2N2CCCC2)cc1	i	12*	i	i	-2	-8	118*	0.43	87%*	194%*	KCNQ1 APC inh=i
Cc1onc(-c2ccccc2)c1CNC(=O)Nc1cccc(Cl)c1	i	7*	i	i	0.94	-12	76*	0.5	74%*	79%*
O=[N+]([O-])c1cccc(-c2ccc(C(=S)N3CCOCC3)o2)c1	i	i	i	i	2.2	-8	·	·	·	·
c1ccc(-c2noc(CSc3nnnn3-c3ccccc3)n2)cc1	i	6*	i	i	0.78	-11	60*	0.48	62%*	74%*
Oc1ccc2nnc3c(Br)cnn3c2c1	i	24*	i	i	-16	-44	+	0.042*	i	i
Cc1ccc(S(=O)(=O)NC(=O)c2cc(C)n(-c3ccc(N(C)C)cc3)c2C)cc1	i	6*	i	i	-0.22	-12	30*	0.54	i	i
O=C(c1cccc(C(F)(F)F)c1)C1CCCN(C(=O)CN2CCOC2=O)C1 (stereo not given)	i	i	i	i	-0.63	-5	·	·	·	·
O=S(=O)(c1ccc(Cl)c(C(F)(F)F)c1)N1CCN(CC(O)COc2ccccc2F)CC1 (stereo not given)	i	i	i	i	-1.2	-10	·	·	·	·
Cc1ccc(Oc2ccccc2NC(=O)CSCC(=O)Nc2cc(C)on2)cc1	i	i	i	i	-3.9	-19	·	·	·	·
CCCCNc1c(-c2ccc(SC3CCCCC3)cc2)nc2ccccn12	i	i	i	i	0.12	-23	·	·	·	·
CCCCOc1ccc(Br)cc1CSC(=N)N	i	7*	i	i	-7.5*	-15	90*	0.43	60%*	i	KCNQ1 APC inh=+
CCOC(=O)c1cnc(-n2nc(C)cc2C)nc1NC1CCCCC1	i	11*	i	i	1.8	-32	76*	0.4	108%*	107%*
SMILES	KCNK3 inh	KCNQ1 inh	KCNK9 inh	KCNQ1 act	Kir21 inh	hERG rescue	KCNQ1 block val	CHO Tl flux	KCNQ2 spec	KCNQ1-KCNE1 inh	others
COCCn1c(C)cc(/C=N/NC(=O)c2cc3ccccc3cc2O)c1C	i	·	·	·	·	·	·	·	·	·
COC(=O)c1cccc(NC(=O)CN2C(=O)c3ccccc3C2=O)c1	i	i	i	i	2.2	-7	·	·	·	·
COc1ccc(NC(=O)CSc2nccn2-c2ccccc2)c(OC)c1	i	i	i	i	-0.55	-7	·	·	·	·
O=C1c2ccccc2C(=O)N1CSc1nnc2c3ccccc3n(CCc3ccccc3)c2n1	i	6*	i	i	-2.7	-13	42*	0.5	78%*	i
CCn1c(=O)c2c(nc(SCC(=O)Nc3ccccc3)n2C)n(C)c1=O	i	i	i	i	-1.2	-6	·	·	·	·
CCN(c1ccccc1)S(=O)(=O)c1ccc(Cl)c(C(=O)NC2CCN(Cc3ccccc3)CC2)c1	i	·	·	·	·	·	·	·	·	·
CCN(CCO)Cc1csc2cc(C)ccc12	i	i	i	i	0.83	-6	·	·	·	·
CC1(C)Cc2c(cnn2-c2ccc(F)cc2)C(NC(=O)C2CCC2)C1 (stereo not given)	i	8*	i	i	-0.53	-6	103*	0.46	70%*	112%*	KCNQ1 APC inh=+
COc1ccc(S(=O)(=O)N2CCCCC2)cc1NC(=O)c1ccc2c(c1)OCO2	i	i	i	i	-0.95	-7	·	·	·	·
Cc1cc(C(=O)O)c(CSCc2cc(C(=O)O)oc2C)o1	i	i	i	i	-2.2	-6	·	·	·	·
CC(NC(=O)c1ccc2c(c1)OCO2)C(c1cccs1)N1CCN(c2ccccc2)CC1 (stereo not given)	i	i	i	i	1.2	-11	·	·	·	·
